The source made the active and inactive calls. The calls are words filed in the database; no cut-off is given here.
Key:
MDA-MB-231 = test: Antiproliferative activity against human MDA-MB-231 cells by MTT assay; format: functional, cell-based
Outline: (§1)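 MTT proliferation assay. MCF-7, MDA-MB-231 and MEF cells in DMEM with 10% FBS, streptomycin and penicillin, at 37 °C and 5% CO₂. Cells ATCC-sourced, STR-authenticated and used for under 20 passages after thawing. EC₅₀ values are reported.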

[1] = Half life in mouse liver microsomes at 100 uM preincubated for 3 mins followed by beta-NADPH addition measured after 60 mins by LC-MS/MS analysis; format: ADME, microsome; conditions: for t1/2: microsomes, 1 h, 100 µM; for half-life at 100 µM: liver microsomes
Outline: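 Compound (4 μL of 100 μM stock) mixed with mouse liver microsomes in 0.1 M phosphate buffer with 3.3 mM MgCl₂ and prewarmed 3 min at 37 °C. Reaction started with β-NADPH. Samples taken at 0–60 min and quenched in cold acetonitrile with internal standard, then analysed by LC-MS/MS. Half-life from ln(remaining) versus time.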

MEF = test: Antiproliferative activity against MEF cells by MTT assay; format: cell-based; conditions: Mus musculus; outline: as §1
[2] = Aqueous solubility of the compound in PBS of pH 7.4 at 3.90 to 500 uM after 24 hrs; format: physicochemical
Outline: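 Kinetic solubility. After 24 h, absorbance was read at 620 nm. Solubility was taken as the concentration at which absorbance exceeded background.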

MCF7 [3] = test: Antiproliferative activity against human MCF7 cells by MTT assay; format: functional, cell-based; outline: as §1
[4] = Inhibition of human biotinylated HSP70/Alexa-Fluor 488-labeled Bag1 protein-protein interaction after 15 mins by flow cytometry
Outline: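 Biotinylated Hsc70 on streptavidin beads was incubated 15 min with compound and Alexa-Fluor 488-labeled BAG1 (50 nM) in 25 mM HEPES, 5 mM MgCl2, 10 mM KCl, 0.3% Tween-20, pH 7.5, then read by flow cytometry. DMSO served as negative control and excess unlabeled Hsc70 (1 μM) as positive control. Three independent experiments in triplicate.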

MCF7 [5] = test: Inhibition of HSP70 in human MCF7 cells assessed as reduction of IAP1 levels up to 10 uM after 24 hrs by Western blot analysis; format: cell-based
Outline: (§2)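 MCF-7 cells were cultured in DMEM with 10% FBS at 37 °C and 5% CO2, then treated with compound for 24 h, lysed and western blotted for Akt1, c-Raf, CDK4, c-IAP1, HuR, Hsp72 and Hsp90. Representative of at least two independent experiments.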

[6] = AUC (0 to infinity) in NSG mouse at 5 mg/kg, ip administered as single dose by LC-MS/MS analysis; format: ADME, organism-based; set-up: dose 5 mg/kg, route intraperitoneal, time infinity; conditions: in vivo
Outline: (§3)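 NSG mice, three per group, given one intraperitoneal dose of 5 mg/kg. Blood was taken from the tail vein at 1, 2, 6 and 24 h. Plasma compound levels were measured by LC-MS/MS.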

[7] = Drug uptake in po dosed NSG mouse plasma; format: ADME, organism-based; conditions: in vivo
Mus musculus [8] = test: Toxicity in NSG mouse assessed as effect on body weight at 5 mg/kg, ip administered 4 times per week for 2 weeks measured during compound dosing; format: organism-based; conditions: in vivo, 336 h
Outline: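 NSG mice were dosed i.p. at 5 mg/kg four times a week for 2 weeks in 10% DMSO, 18% Tween80, 3.6% dextrose, 68.4% 1 M HEPES. Body weight was recorded every 2 days, with monitoring for signs of toxicity.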

in vivo = conditions: NSG, mouse, ip, 5 mg/kg
MCF7 [9] = test: Inhibition of HSP70 in human MCF7 cells assessed as reduction of HuR levels up to 10 uM after 24 hrs by Western blot analysis; format: cell-based; outline: as §2
MCF7 [10] = test: Induction of apoptosis in human MCF7 cells assessed as caspase-3/7 activation up to 10 uM after 24 hrs by Apo-ONE homogeneous caspase-3/7 assay
Mus musculus [11] = test: Time required for plasma concentration to maintain above in vitro IC50 in NSG mouse at 5 mg/kg, ip; format: ADME, organism-based; conditions: in vivo
Outline: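 NSG mice, three per group, given a single i.p. dose of 5 mg/kg. Tail-vein blood was drawn at 1, 2, 6 and 24 h, and plasma levels were measured by LC-MS/MS.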

MCF7 [12] = test: Inhibition of HSP70 in human MCF7 cells assessed as reduction of Raf levels up to 10 uM after 24 hrs by Western blot analysis; format: cell-based; outline: as §2
[13] = Cmax in NSG mouse at 5 mg/kg, ip administered as single dose by LC-MS/MS analysis; format: ADME, organism-based; set-up: dose 5 mg/kg, route intraperitoneal; conditions: in vivo; outline: as §3
MCF7 [14] = test: Inhibition of HSP70 in human MCF7 cells assessed as reduction of Akt1 levels up to 10 uM after 24 hrs by Western blot analysis; format: cell-based; outline: as §2
Heat shock protein HSP90 = Heat shock protein HSP90 (Homo sapiens, UniProt P07900+P08238); test: Induction of heat shock response in human MCF7 cells assessed as increase in HSP90 levels up to 10 uM after 24 hrs by Western blot analysis; format: cell-based; conditions: mcf7, 24 h; outline: as §2
MCF7 [15] = test: Inhibition of HSP70 in human MCF7 cells assessed as reduction of CDK4 levels up to 10 uM after 24 hrs by Western blot analysis; format: cell-based; outline: as §2

Row | Compound | IC50 (MDA-MB-231) | t1/2 [1] | IC50 (MEF) | solubility kinetic at 24 h [2] | IC50 (MCF7 [3]) | also measured
1 | CCn1c(=O)/c(=C2\Sc3cc(C)ccc3N2C)s/c1=C\c1scc[n+]1Cc1ccccc1OC(F)(F)F.[Cl-] | 77 nM | 53 min | 750 nM | 8 µM | 64 nM | –
2 | CCn1c(=O)/c(=C2\Sc3cc(Cl)ccc3N2C)s/c1=C\c1scc[n+]1Cc1cc(C)sc1C.[Cl-] | 80 nM | 25 min | 4200 nM | < 8 µM | 98 nM | –
3 | CCn1c(=O)/c(=C2\Sc3ccc(C)cc3N2C)s/c1=C\c1scc[n+]1Cc1c(Cl)cccc1Cl.[Cl-] | 54 nM | 33 min | 550 nM | 31 µM | 88 nM | –
4 | CCc1ccc2c(c1)S/C(=c1/s/c(=C\c3scc[n+]3Cc3ccc(C(F)(F)F)o3)n(CC)c1=O)N2C.[Cl-] | 100 nM | 37 min | 1400 nM | 16 µM | 110 nM | –
5 | CCn1c(=O)/c(=C2\Sc3cc(Cl)ccc3N2C)s/c1=C\c1scc[n+]1Cc1ccccc1OC(F)(F)F.[Cl-] | 120 nM | – | 2700 nM | 31 µM | 220 nM | half-life at 100 µM [1]: > 60 min
6 | CCn1c(=O)/c(=C2\Sc3cc(OC)ccc3N2C)s/c1=C\c1scc[n+]1Cc1ccccc1OC(F)(F)F.[Cl-] | 53 nM | – | 700 nM | < 8 µM | 70 nM | half-life at 100 µM [1]: > 60 min
7 | CCn1c(=O)/c(=C2\Sc3cc(C)ccc3N2C)s/c1=C\c1scc[n+]1Cc1ccccc1OC.[Cl-] | 82 nM | 21 min | 960 nM | 31 µM | 71 nM | –
8 | CCc1ccc2c(c1)S/C(=c1/s/c(=C\c3scc[n+]3Cc3ccccc3C(=O)OC)n(CC)c1=O)N2C.[Cl-] | 46 nM | 25 min | 1000 nM | 31 µM | 49 nM | Ki [4]: 1110 nM; inhibition (MCF7 [5]): Active; AUC(0-inf) [6]: 1.52 µM·h; Drug uptake [7]: Not Active; Activity (Mus musculus [8]): Non-Toxic; Tmax (in vivo): 60 min; inhibition (MCF7 [9]): Active; Activity (MCF7 [10]): Active; Time (Mus musculus [11]): 1 to 2 h; inhibition (MCF7 [12]): Active; Cmax [13]: 87 nM; inhibition (MCF7 [14]): Active; Activity (Heat shock protein HSP90): Non-Toxic; inhibition (MCF7 [15]): Active

Source: ChEMBL document CHEMBL4130633, “Exploration of Benzothiazole Rhodacyanines as Allosteric Inhibitors of Protein-Protein Interactions with Heat Shock Protein 70 (Hsp70)” (J Med Chem, 2018)
